# Source: PubChem BioAssay
# Most compounds without a hit are left out; they make up all but 3.5% or so of the library.
# HTRA1 inh: blocks human HTRA1 serine peptidase; actives 0.5% (n = 340,000); recombinant HTRA1, FP-rhodamine activity-based probe, fluorescence polarization; inhibition, % at 5.96 µM; AID 504803; in the data active means inhibition above about 36%;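 further: 0% = enzyme with DMSO and 100% = wells lacking enzyme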
# Target sequence (Q92743 whole entry, looked up): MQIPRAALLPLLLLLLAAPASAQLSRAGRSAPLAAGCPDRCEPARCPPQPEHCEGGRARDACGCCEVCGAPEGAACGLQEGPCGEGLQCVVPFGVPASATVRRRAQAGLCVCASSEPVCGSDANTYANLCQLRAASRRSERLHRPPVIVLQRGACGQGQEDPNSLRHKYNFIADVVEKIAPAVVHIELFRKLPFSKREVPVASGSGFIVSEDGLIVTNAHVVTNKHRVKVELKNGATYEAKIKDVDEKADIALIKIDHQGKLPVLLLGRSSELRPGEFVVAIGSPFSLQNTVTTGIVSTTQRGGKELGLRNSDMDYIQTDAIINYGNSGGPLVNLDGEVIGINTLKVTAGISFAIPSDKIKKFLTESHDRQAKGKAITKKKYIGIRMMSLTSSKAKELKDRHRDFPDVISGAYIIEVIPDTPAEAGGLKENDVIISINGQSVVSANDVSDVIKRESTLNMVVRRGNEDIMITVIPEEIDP
# PRMT1 FP inh: inhibitors of human PRMT1 | Q99873 | recombinant PRMT1, activity-based probe fluorescence polarization | inhibition, % at 2.79 µM | actives 1.3% (n = 370,000) | AID 652257;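 active means inhibition above about 21% made by adding two undisclosed values, limit read from the data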
# TCR CD3 inh: inhibitors of human TCR-CD3 interaction. actives 0.37% (n = 360,000). inhibition, % at 9.4 µM. TAMRA-labeled TCR probe fluorescence, biochemical; in the data active means inhibition above about 19%;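 further: recombinant mutant TCR 2C K166C tagged with TAMRA read by polarization; 0% = receptor in buffer alone and 100% = receptor with positive control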
# rCAG binder: molecules binding r(CAG) RNA repeats; AID 651821; inhibition, % at 3 µM; actives 1.3% (n = 370,000); r(CAG) RNA repeat, TO-PRO-1 dye displacement fluorescence;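 active means inhibition above the plate cutoff, the mean of all test compounds on that plate plus 3 SD, cut at about 35% in these data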;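 further: 0% = DMSO alone and 100% = 100 µM mitoxantrone as full dye displacement; higher means more dye released from RNA so lower well fluorescence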
# SIAE inh: human SIAE inhibition, primary screen; Q9HAT2; SIAE FP-Rh probe binding, fluorescence polarization; inhibition, % at 9.66 µM; actives 0.69% (n = 370,000); AID 1053197;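 active means inhibition above a cutoff: mean of compounds within the control limits plus 3 SD of those, cut at about 17% in these data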;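 further: 0% = plate median of compound wells and 100% = probe without SIAE protein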
# ABHD4 inh: inhibitors of mouse ABHD4. Q8VD66. purified mABHD4, FP-Rh probe fluorescence polarization. inhibition, % at 8.92 µM. actives 0.54% (n = 370,000). AID 720543;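 active means inhibition exceeding the mean over every tested compound plus 3 SD, cut at about 30% in these data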;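 further: 0% = plate median of compound wells and 100% = S159A mutant with DMSO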
#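 assay system = mABHD4 protein | compound dosing = single nominal dose of 8.92 µM, 0.89% DMSO final | read-out basis = percent inhibition of probe binding, normalized to plate controls | schedule = Enzyme–compound pre-incubation 45 min, then probe 60 min, both 25 °C | detection = fluorescence polarization, excitation 525 nm, emission 598 nm, BODIPY TMR filters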
# PRMT1 inh conf: confirmation of human PRMT1 inhibitors. shares compounds with PRMT1 FP inh. recombinant His-PRMT1, activity-based probe fluorescence polarization. inhibition, % at 2.79 µM. actives 42% (n = 3,300). AID 687036;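 active means mean inhibition across replicates above the hit cutoff derived for the earlier primary screen, cut at about 22% in these data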
# * marks the source's active call; other numbers are inactive results; nt = no result given.
SMILES,HTRA1 inh,PRMT1 FP inh,TCR CD3 inh,rCAG binder,SIAE inh,ABHD4 inh,PRMT1 inh conf
COc1ccc(OC)c(CN2C(=O)c3ccccc3C2c2nnnn2-c2ccc3c(c2)OCCO3)c1 (stereo unspecified),nt,3,2,4,7,5,nt
C[C@H]1[C@@H](NCc2ccccc2)CC[C@@]23CCCN2C(=O)CCC[C@@H]13,nt,-1,nt,nt,-1,0,nt
O=C(/C=C/c1ccccc1)CCN1CCCCC1,6,25*,-1,1,-3,7,50*
O=[N+]([O-])c1ccc(CS(=O)c2ccccc2)cc1 (stereo unspecified),-2,-3,-1,5,1,-6,nt
CCOC(=O)CSc1nnc(-c2cc(OC)c(OC)c(OC)c2)o1,0,2,-2,-6,-8,0,nt
CCC(=O)N1CCc2cc(Br)c(S(=O)(=O)NCCCN(CC)Cc3ccccc3)cc21,nt,-3,nt,5,1,-1,nt
COc1ccc(C2SCCN2C(=S)Nc2ccc(Cl)cc2)cc1 (stereo unspecified),-13,66*,-2,3,-3,-10,9
O=S(=O)(c1cccc(-c2n[nH]c(=S)n2-c2ccc(OC(F)(F)F)cc2)c1)N1CCOCC1,11,27*,1,15,0,6,15
C=CCN(Cc1ccc2c(c1)OCO2)C(C#Cc1ccccc1)c1ccccc1C(F)(F)F (stereo unspecified),nt,-3,nt,1,6,-4,nt
Oc1ccc(Cl)cc1C1=Nc2ccccc2N=C(c2ccco2)C1,-1,0,-3,-1,3,11,nt
O=C(O)C(Cc1ccccc1)N1C(=O)C=CC1=O (stereo unspecified),2,52*,-2,-1,-8,6,64*
O=C(COC(=O)[C@@H]1CCCN1S(=O)(=O)c1ccc(Cl)cc1)NC12CC3CC(CC(C3)C1)C2,-28,0,-1,-1,-2,6,nt
COc1ccc(N2C(=O)CC(Sc3nnnn3-c3ccc(F)cc3)C2=O)cc1 (stereo unspecified),-6,51*,-1,6,2,1,64*
CN(C)N1C(N)=C(C#N)C(c2ccccc2)C2=C1CCCC2=O (stereo unspecified),3,0,2,-2,2,-2,nt
O=[N+]([O-])c1ccc(S(=O)(=O)N2CCSC2c2ccco2)cc1 (stereo unspecified),3,46*,-2,3,6,6,33*
CC(C)c1ccc(CCNC(=O)CSC(=S)N2CCCC2)cc1,-7,32*,0,-7,-4,-17,15
CC(C(=O)O)N1C(=O)C2C3CC(C2C1=O)C1C(c2ccccc2)c2sc(=O)[nH]c2SC31 (stereo unspecified),4,29*,12,16,5,3,21*
Cc1ccccc1C(=O)OCC(=O)N(C)c1c(N)n(Cc2ccccc2)c(=O)[nH]c1=O,-4,-2,2,-6,0,1,nt
COc1ccc(S[C@]2(C(=O)N(C)C)CC(=O)N(c3ccccc3)[C@@H]2c2ccc(OC)cc2)cc1,nt,-3,nt,0,3,-6,nt
C(=N\Nc1nc2ccccc2[nH]1)/c1ccccc1,-3,5,0,0,13,11,nt
NC(=O)c1sc2nc(N3CCOCC3)c3c(c2c1N)CCCC3,-5,26*,-4,5,2,6,16
CSc1cnn(Cc2ccccc2)c(=O)c1SCc1ccccc1,-22,74*,-5,-2,-2,-2,6
Cc1cc(C)c2ccc(=S)[nH]c2n1,-2,38*,3,1,6,-6,16
COC(=O)C1CN(Cc2cn(Cc3ccc(F)cc3)nn2)CCS(=O)(=O)N1Cc1ccc(F)cc1 (stereo unspecified),nt,-1,nt,2,6,-1,nt
CC(C)Cn1c(SCC(N)=O)nnc1-c1cccc(S(=O)(=O)N2CCOCC2)c1,2,-2,5,2,1,0,nt
O=C(c1ccccc1)N1CCN(C(=O)c2nn3c(C(F)(F)F)cc(-c4ccco4)nc3c2Br)CC1,6,30*,-4,30,15,20,3
Cc1ccc(-c2cc(-c3ccc4c(c3)OCO4)c(C#N)c(N)n2)o1,-16,44*,1,11,-14,-12,31*
